For one experiment, the system named is HCT-116. Nature of the experiment: Cytotoxicity against human HCT116 cells after 24 hrs by sulforhodamine B assay. It is filed as functional, cell-based. The conditions noted are these: HCT-116, 24 h.
A further experiment concerns NCI-H460. As to the kind of experiment: Cytotoxicity against human H460 cells after 24 hrs by sulforhodamine B assay. The conditions noted are these: NCI-H460, 24 h. Format: functional, cell-based. In general terms: Sulforhodamine B stains cellular protein and so reports cell mass.
The target of the next experiment is Histone deacetylase 3 (Homo sapiens, UniProt O15379). Nature of the experiment: Inhibition of human HDAC3 by fluorimetry. A digest of the protocol: (§1)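 Each purified single HDAC isoform incubated with fluorogenic substrate, a p53 fragment (residues […], Arg-His-Lys-Lys(Ac)) carrying an ε-acetylated lysine; deacetylation releases fluorophore, read by fluorimeter. Compounds tested as 10 doses, 1:3 serial dilution starting from 50 µM solution. IC50 from dose-response inhibition curves; trichostatin A as reference compound.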

For experiment [1], the target named is T1, Polyamine deacetylase HDAC10 (Homo sapiens, UniProt Q969S8).
T1 sequence (Q969S8 whole entry): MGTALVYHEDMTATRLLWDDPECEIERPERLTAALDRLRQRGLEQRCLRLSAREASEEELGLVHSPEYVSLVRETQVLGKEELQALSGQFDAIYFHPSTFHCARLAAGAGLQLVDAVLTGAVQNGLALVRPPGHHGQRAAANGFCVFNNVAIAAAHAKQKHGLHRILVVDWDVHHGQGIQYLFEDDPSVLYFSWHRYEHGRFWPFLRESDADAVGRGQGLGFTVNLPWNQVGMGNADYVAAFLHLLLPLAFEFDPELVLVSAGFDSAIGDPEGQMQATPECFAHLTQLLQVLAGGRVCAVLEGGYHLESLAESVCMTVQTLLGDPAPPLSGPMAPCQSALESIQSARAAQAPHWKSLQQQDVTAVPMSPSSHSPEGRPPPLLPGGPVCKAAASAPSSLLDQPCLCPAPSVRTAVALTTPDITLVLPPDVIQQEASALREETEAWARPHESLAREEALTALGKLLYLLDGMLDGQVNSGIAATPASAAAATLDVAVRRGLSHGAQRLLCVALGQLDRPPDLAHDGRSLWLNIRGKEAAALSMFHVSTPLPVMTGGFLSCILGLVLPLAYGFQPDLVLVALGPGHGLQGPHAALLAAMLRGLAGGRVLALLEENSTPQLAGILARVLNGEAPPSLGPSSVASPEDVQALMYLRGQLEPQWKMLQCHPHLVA
As to the kind of experiment: Inhibition of human HDAC10 by fluorimetry. A digest of the protocol:
as §1

Another experiment addresses Histone deacetylase 9 (Homo sapiens, UniProt Q9UKV0). As to the kind of experiment: Inhibition of human HDAC9 by fluorimetry. A digest of the protocol: as §1
For experiment [2], the target named is T2, Protein deacetylase HDAC6 (Homo sapiens, UniProt Q9UBN7).
T2 sequence (Q9UBN7 whole entry): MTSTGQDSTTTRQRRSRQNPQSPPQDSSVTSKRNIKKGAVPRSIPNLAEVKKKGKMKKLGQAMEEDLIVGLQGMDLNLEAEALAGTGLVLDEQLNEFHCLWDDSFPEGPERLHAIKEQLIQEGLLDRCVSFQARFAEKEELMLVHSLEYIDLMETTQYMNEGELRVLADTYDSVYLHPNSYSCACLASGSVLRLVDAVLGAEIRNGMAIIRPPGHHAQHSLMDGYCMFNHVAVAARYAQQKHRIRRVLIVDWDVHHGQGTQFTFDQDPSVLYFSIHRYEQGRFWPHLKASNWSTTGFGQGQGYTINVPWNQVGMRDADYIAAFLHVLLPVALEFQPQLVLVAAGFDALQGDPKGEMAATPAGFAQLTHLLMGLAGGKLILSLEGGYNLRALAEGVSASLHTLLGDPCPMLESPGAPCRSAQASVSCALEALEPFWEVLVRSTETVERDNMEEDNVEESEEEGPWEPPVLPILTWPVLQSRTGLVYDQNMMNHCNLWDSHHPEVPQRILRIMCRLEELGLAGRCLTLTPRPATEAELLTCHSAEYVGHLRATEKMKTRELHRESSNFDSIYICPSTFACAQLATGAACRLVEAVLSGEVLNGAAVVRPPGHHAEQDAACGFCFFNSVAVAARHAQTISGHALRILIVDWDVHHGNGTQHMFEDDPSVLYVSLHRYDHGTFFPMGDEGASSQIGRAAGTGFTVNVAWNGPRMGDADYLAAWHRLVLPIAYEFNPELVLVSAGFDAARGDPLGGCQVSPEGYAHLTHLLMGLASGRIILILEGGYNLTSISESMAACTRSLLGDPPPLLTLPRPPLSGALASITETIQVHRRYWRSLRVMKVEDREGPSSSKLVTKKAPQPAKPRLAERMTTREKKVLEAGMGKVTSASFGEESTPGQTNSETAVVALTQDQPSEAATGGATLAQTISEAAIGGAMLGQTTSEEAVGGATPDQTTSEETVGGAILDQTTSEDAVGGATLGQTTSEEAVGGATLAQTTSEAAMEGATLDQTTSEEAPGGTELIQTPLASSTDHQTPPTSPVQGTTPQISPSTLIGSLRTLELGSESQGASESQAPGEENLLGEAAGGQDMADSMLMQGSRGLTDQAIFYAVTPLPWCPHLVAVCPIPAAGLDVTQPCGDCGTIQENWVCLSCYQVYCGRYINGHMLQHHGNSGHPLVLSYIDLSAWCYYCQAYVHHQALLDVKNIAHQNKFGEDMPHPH
Nature of the experiment: Inhibition of human HDAC6 by fluorimetry. A digest of the protocol:
as §1

Another experiment deals with Histone deacetylase 2 (Homo sapiens, UniProt Q92769). Nature of the experiment: Inhibition of human HDAC2 by fluorimetry. A digest of the protocol: as §1
The next experiment deals with Histone deacetylase 4 (Homo sapiens, UniProt P56524). As to the kind of experiment: Inhibition of human HDAC4 by fluorimetry. A digest of the protocol:
as §1

The target of the next experiment is Histone deacetylase 5 (Homo sapiens, UniProt Q9UQL6). Nature of the experiment: Inhibition of human HDAC5 by fluorimetry. A digest of the protocol: as §1
The target in a further experiment is Histone deacetylase 1 (Homo sapiens, UniProt Q13547). As to the kind of experiment: Inhibition of human HDAC1 by fluorimetry. A digest of the protocol: as §1
The next experiment deals with T3, Histone deacetylase 8 (Homo sapiens, UniProt Q9BY41).
T3 sequence (Q9BY41 whole entry): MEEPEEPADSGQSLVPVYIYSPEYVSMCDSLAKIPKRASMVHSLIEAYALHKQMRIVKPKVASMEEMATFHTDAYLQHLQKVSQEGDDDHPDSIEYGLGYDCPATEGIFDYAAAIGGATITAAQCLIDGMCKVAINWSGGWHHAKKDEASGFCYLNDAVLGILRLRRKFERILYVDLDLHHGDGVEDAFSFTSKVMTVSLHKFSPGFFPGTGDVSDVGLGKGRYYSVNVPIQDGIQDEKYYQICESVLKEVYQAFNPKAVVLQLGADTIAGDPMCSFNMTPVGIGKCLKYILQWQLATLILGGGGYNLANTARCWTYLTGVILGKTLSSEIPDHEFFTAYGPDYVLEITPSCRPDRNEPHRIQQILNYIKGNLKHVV
As to the kind of experiment: Inhibition of human HDAC8 by fluorimetry. A digest of the protocol:
as §1

The next experiment addresses T4, Histone deacetylase 11 (Homo sapiens, UniProt Q96DB2).
T4 sequence (Q96DB2 whole entry): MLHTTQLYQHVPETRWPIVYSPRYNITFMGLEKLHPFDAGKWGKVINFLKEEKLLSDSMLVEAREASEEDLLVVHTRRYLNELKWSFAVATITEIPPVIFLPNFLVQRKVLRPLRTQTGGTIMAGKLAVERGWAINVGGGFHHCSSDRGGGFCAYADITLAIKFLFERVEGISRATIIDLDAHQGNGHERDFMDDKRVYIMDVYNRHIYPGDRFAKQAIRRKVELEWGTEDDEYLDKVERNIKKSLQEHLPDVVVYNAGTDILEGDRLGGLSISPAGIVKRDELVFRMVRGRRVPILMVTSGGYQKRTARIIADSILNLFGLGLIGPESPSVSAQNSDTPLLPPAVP
As to the kind of experiment: Inhibition of human HDAC11 by fluorimetry. A digest of the protocol: as §1

Experimental findings from ChEMBL document CHEMBL1153591, “Exploring bis-(indolyl)methane moiety as an alternative and innovative CAP group in the design of histone deacetylase (HDAC) inhibitors” (Bioorg Med Chem Lett, 2009) are described below.

A word on the IC50: it is the concentration needed to halve the response being measured. A high value points to weaker potency.

The structures appear in SMILES notation.

Sequence of Histone deacetylase 4 (P56524 whole entry): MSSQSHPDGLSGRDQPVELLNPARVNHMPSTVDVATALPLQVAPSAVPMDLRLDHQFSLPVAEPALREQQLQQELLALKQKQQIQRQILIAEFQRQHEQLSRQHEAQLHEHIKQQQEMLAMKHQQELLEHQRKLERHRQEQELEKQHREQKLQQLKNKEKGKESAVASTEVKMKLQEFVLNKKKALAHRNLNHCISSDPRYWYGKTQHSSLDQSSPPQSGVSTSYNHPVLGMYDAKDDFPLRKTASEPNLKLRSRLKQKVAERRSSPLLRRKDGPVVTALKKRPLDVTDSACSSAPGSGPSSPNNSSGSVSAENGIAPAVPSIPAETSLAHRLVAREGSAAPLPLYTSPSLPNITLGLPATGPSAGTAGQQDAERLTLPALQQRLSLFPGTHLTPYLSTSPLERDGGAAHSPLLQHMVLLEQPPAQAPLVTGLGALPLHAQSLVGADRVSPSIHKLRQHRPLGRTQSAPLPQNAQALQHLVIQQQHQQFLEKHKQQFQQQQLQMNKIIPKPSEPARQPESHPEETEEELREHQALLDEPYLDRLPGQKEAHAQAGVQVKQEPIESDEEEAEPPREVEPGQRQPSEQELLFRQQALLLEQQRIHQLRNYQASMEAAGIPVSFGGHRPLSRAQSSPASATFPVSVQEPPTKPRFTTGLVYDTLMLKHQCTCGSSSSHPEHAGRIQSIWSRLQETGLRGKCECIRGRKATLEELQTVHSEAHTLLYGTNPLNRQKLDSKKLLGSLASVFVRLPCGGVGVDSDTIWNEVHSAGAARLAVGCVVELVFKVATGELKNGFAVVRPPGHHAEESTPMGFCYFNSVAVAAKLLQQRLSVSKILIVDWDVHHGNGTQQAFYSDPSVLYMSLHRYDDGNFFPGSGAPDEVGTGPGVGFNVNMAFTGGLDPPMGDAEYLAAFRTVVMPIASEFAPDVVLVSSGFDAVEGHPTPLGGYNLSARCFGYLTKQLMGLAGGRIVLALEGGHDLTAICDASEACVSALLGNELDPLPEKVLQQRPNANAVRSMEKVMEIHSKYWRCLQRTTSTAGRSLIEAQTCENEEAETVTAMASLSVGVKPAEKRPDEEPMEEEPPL
Sequence of Histone deacetylase 3 (O15379 whole entry, the tested form may be a part, canonical isoform): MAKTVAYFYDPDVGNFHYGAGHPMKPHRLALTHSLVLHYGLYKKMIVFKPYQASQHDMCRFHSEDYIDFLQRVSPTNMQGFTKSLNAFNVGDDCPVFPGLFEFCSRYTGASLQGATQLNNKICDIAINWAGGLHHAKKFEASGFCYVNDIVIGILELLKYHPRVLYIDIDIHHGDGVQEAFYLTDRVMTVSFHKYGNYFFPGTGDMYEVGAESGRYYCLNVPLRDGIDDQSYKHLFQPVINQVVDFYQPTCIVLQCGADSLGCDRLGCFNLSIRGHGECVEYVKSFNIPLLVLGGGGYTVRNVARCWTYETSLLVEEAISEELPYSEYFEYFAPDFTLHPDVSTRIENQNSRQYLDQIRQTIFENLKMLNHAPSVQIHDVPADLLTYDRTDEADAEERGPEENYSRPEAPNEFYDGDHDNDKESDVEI
Sequence of Histone deacetylase 2 (Q92769 whole entry): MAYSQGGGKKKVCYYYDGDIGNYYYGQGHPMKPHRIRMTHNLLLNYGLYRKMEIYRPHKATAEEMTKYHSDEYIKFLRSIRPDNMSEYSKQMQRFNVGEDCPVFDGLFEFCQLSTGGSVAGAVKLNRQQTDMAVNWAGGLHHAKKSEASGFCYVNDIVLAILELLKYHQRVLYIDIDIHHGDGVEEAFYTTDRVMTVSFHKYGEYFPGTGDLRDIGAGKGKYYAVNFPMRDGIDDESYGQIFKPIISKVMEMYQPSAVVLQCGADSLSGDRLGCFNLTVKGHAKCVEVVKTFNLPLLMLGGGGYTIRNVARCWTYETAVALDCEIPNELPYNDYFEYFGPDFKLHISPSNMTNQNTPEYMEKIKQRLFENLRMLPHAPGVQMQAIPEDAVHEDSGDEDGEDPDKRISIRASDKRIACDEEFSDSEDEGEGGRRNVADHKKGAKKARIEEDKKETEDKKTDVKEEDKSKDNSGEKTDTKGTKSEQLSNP
Sequence of Histone deacetylase 1 (Q13547 whole entry): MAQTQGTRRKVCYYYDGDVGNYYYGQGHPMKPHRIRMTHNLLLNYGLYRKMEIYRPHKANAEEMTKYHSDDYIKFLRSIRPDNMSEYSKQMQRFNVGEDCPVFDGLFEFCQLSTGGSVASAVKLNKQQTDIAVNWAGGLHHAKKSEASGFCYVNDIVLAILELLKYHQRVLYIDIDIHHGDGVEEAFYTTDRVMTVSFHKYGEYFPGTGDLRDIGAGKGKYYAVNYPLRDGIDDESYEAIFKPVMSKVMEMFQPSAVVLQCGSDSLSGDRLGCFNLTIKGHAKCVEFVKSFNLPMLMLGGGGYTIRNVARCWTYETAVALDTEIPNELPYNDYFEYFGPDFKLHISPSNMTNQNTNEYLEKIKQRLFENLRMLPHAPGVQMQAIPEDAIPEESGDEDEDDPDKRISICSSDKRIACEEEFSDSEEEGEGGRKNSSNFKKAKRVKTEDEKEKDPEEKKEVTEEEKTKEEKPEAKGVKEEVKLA
Sequence of Histone deacetylase 9 (Q9UKV0 whole entry): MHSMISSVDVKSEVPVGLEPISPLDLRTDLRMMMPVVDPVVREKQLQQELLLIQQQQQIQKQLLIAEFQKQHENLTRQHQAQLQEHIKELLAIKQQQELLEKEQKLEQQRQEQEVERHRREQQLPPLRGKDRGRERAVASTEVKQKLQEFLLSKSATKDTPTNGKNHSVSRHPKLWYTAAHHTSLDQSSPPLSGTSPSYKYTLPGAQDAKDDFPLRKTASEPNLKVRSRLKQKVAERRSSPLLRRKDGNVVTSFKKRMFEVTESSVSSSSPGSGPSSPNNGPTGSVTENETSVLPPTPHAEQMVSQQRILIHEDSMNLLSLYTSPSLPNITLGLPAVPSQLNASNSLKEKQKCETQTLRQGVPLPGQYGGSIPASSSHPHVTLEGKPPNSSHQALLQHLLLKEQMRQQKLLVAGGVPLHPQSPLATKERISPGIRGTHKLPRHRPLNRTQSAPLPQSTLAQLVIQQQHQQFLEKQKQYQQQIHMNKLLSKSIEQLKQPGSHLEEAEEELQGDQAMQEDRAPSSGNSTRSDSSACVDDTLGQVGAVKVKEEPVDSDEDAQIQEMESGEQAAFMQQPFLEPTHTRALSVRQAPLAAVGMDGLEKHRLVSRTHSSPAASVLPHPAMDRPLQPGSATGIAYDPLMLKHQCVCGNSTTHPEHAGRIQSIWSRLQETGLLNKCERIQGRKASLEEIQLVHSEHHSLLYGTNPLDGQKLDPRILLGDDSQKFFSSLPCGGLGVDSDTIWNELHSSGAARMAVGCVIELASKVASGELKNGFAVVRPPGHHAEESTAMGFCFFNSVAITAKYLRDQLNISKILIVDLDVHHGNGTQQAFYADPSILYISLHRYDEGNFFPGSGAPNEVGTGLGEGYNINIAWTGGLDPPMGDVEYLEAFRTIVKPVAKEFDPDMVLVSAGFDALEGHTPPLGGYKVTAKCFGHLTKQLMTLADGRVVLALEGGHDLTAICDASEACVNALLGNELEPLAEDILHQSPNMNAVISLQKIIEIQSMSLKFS
Sequence of Histone deacetylase 5 (Q9UQL6 whole entry): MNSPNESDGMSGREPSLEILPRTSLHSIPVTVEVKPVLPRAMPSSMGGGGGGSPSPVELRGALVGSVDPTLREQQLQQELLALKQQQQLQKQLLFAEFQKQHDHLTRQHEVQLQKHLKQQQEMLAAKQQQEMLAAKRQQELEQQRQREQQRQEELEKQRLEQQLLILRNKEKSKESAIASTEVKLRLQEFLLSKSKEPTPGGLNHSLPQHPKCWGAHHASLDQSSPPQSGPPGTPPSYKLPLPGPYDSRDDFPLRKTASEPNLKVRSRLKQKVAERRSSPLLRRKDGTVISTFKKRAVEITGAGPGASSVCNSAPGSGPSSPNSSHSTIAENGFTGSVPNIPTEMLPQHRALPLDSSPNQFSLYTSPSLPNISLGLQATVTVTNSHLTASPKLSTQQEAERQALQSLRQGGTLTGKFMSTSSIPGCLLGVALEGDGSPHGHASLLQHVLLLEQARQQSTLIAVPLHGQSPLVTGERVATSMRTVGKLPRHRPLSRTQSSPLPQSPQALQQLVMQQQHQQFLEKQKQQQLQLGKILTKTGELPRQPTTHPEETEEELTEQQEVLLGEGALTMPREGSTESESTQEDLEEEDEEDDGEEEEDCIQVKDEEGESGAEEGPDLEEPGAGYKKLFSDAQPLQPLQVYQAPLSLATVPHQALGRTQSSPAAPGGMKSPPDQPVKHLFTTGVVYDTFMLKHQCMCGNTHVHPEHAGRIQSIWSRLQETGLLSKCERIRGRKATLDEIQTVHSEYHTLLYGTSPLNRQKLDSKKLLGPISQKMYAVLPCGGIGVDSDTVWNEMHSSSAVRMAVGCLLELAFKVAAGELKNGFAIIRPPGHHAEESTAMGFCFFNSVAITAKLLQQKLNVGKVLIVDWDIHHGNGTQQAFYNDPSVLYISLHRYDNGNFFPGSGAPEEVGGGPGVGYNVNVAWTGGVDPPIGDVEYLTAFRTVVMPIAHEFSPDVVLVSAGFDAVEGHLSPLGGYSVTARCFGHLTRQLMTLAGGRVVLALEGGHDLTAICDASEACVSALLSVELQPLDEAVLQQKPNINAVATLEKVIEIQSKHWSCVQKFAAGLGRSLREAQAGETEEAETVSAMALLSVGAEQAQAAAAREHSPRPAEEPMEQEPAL

On to `O=C(CCCCCC(c1c[nH]c2cccc(F)c12)c1c[nH]c2cccc(F)c12)NO`, for which the IC50 in the experiment on HCT-116 came out at 0.4 µM; in the experiment with NCI-H460 it was 0.7 µM.
Consider `Cn1cc(C(CCCCCC(=O)NO)c2cn(C)c3ccccc23)c2ccccc21`, for which the IC50 with HCT-116 was determined as 6.6 µM; with NCI-H460, 8.8 µM.
Consider `Cc1[nH]c2ccccc2c1C(c1ccc(/C=C/C(=O)NO)cc1)c1c(C)[nH]c2ccccc12`, for which the IC50 in the experiment on HCT-116 and with NCI-H460 was greater than 20 µM in each case.
Take `O=C(CCCCCc1c[nH]c2ccccc12)NO`: the IC50 is 15 µM in the experiment with HCT-116 and 22 µM in the experiment on NCI-H460.
In the case of `O=C(CCCC(c1c[nH]c2ccccc12)c1c[nH]c2ccccc12)NO`, the IC50 in the experiment with HCT-116 and in the experiment with NCI-H460 was greater than 20 µM each time.
Consider `O=C(CCC(c1c[nH]c2ccccc12)c1c[nH]c2ccccc12)NO`, for which the 50% inhibitory concentration (IC50) in the experiment with HCT-116 and in the experiment on NCI-H460 was greater than 20 µM throughout.
For the compound `O=C(CCCCC(c1c[nH]c2ccccc12)c1c[nH]c2ccccc12)NO`, the IC50 worked out at 5.8 µM with HCT-116 and 5.2 µM in the experiment on NCI-H460.
On to `COc1cccc2c(C(CCCCCC(=O)NO)c3c[nH]c4c(OC)cccc34)c[nH]c12`, for which the IC50 stood at 0.41 µM in the experiment on HCT-116; 23 nM against Histone deacetylase 3; 240 nM in [1]; 340 nM on Histone deacetylase 9; 2.6 nM in experiment [2]; 440 nM against Histone deacetylase 2. The IC50 is 220 nM on Histone deacetylase 4; 311 nM against Histone deacetylase 5; 0.55 µM in the experiment on NCI-H460; 83 nM against Histone deacetylase 1; 180 nM at Histone deacetylase 8.
Take `O=C(CCCCCC(c1c[nH]c2ccc([N+](=O)[O-])cc12)c1c[nH]c2ccc([N+](=O)[O-])cc12)NO`: the IC50 was 1.2 µM in the experiment on HCT-116; 18 nM against Histone deacetylase 3; 250 nM in experiment [1]; 150 nM against Histone deacetylase 9; 20 nM in experiment [2]; 590 nM on Histone deacetylase 2. Besides, the IC50 on Histone deacetylase 4 is 220 nM; at Histone deacetylase 5, 140 nM; in the experiment with NCI-H460, 3.2 µM; on Histone deacetylase 1 it was 140 nM; against Histone deacetylase 8 it was 600 nM.
As to `Cc1[nH]c2ccccc2c1C(CCCCCC(=O)NO)c1c(C)[nH]c2ccccc12`, the figures for the IC50 with HCT-116 and in the experiment with NCI-H460 were 3.2 µM and 4.3 µM, respectively.
Take `O=C(CCCCCCC(c1c[nH]c2ccccc12)c1c[nH]c2ccccc12)NO`: the IC50 was found to be 3.5 µM in the experiment with HCT-116 and 2.7 µM in the experiment on NCI-H460.
The like results for `Cc1ccc2[nH]cc(C(CCCCCC(=O)NO)c3c[nH]c4ccc(C)cc34)c2c1` were, in that order, 0.27 µM and 0.51 µM.
Consider `CCc1cccc2c(C(CCCCCC(=O)NO)c3c[nH]c4c(CC)cccc34)c[nH]c12`, for which the IC50 in the experiment on HCT-116 was 3.5 µM; with NCI-H460, 4.8 µM.
The like results for `CN(O)C(=O)CCCCCC(c1cn(C)c2ccccc12)c1cn(C)c2ccccc12` were, in that order, greater than 20 µM and greater than 20 µM.
Regarding `O=C(CCCCCC(c1c[nH]c2ccccc12)c1c[nH]c2ccccc12)NO`, the IC50 worked out at 0.6 µM with HCT-116; 350 nM against Histone deacetylase 3; 870 nM in experiment [1]; 640 nM on Histone deacetylase 9; 6 nM in experiment [2]; 0.43 µM against Histone deacetylase 11. Further, the IC50 is 2000 nM against Histone deacetylase 2; 1300 nM against Histone deacetylase 4; 590 nM at Histone deacetylase 5; 1.2 µM in the experiment with NCI-H460; 730 nM against Histone deacetylase 1; 240 nM at Histone deacetylase 8.
With `Nc1ccccc1NC(=O)CCCCCC(c1c[nH]c2ccccc12)c1c[nH]c2ccccc12`, the IC50 with HCT-116 stood at 16.5 µM; against Histone deacetylase 3 it was 260 nM; in experiment [1], 73000 nM; against Histone deacetylase 9, 50000 nM; on Histone deacetylase 11, 5.8 µM; on Histone deacetylase 2 it was 1100 nM. The 50% inhibitory concentration (IC50) at Histone deacetylase 4 is 150000 nM; against Histone deacetylase 5 it was 28000 nM; in the experiment on NCI-H460 it was greater than 20 µM; on Histone deacetylase 1 it was 21000 nM; against Histone deacetylase 8 it was 74000 nM.
In the case of `O=C(CCCCCC(c1cc2ccccc2[nH]1)c1c[nH]c2ccccc12)NO` (stereo not drawn), the IC50 in the experiment with HCT-116 is 0.84 µM; in the experiment with NCI-H460, 0.82 µM.
Consider `CN(O)C(=O)CCCCCC(c1c[nH]c2ccccc12)c1c[nH]c2ccccc12`, for which the IC50 with HCT-116 and with NCI-H460 was greater than 20 µM each time.
